Data reported in the array DNA melting data of Ke et al. (doi:10.1101/2024.01.08.574731).

Legend:
[1] = melting temperature; fluorescence melt of hairpins on a sequencing array, two-state fit, raised by 9.35 °C to match UV melts; conditions: sodium 0.088 M
In short: (§1)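 Melting temperature and folding enthalpy were obtained by bootstrapped two-state fitting. Fits used Cy3 fluorescence of library hairpins with annealed Cy3 and quencher oligos on a sequenced MiSeq flow cell, imaged in 50 mM Na-HEPES pH 8.0, 25 mM NaCl in 2.5 °C steps up to 60 °C and normalised to pre-quench Cy3 and control constructs. Four replicates were combined by inverse-variance weighting, and fitted temperatures were raised by 9.35 °C to match UV melts.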

[2] = folding enthalpy; higher = less favourable; fluorescence melt of hairpins on a sequencing array, two-state fit; conditions: sodium 0.088 M
In short: as §1

GGTCTAGGAAACTAGACC (((((((....)))))))
Tm [1]: 60.5 °C
folding enthalpy [2]: -47.7 kcal/mol

GGTCTCGAAAGAGAAACC ((((((....)))..)))
Tm [1]: 34.7 °C
folding enthalpy [2]: -21.5 kcal/mol

GGTCTCGAAAGAGCAACC ((((((....)))..)))
Tm [1]: 34.5 °C
folding enthalpy [2]: -14.2 kcal/mol

GGTCTCGAAAGAGCCACC ((((((....)))..)))
Tm [1]: 43.3 °C
folding enthalpy [2]: -14.8 kcal/mol

GGTCTCGAAAGAGGAACC ((((((....)))..)))
Tm [1]: 35.1 °C
folding enthalpy [2]: -16.9 kcal/mol

GGTCTCGGAAACGAGATC (.(((((....))))).)
Tm [1]: 52.1 °C
folding enthalpy [2]: -38.2 kcal/mol

GGTCTGGCGAAAGCCACC (((..(((....))))))
Tm [1]: 27.1 °C
folding enthalpy [2]: -7.45 kcal/mol

GGTCTTGGAAACAAGGTC (..((((....))))..)
Tm [1]: 30.4 °C
folding enthalpy [2]: -12 kcal/mol

GGTGAACGAAAGTTAACC (((.(((....))).)))
Tm [1]: 49.2 °C
folding enthalpy [2]: -34.1 kcal/mol

GGTGAAGGAAACTTCGCC ((.((((....)))).))
Tm [1]: 52.6 °C
folding enthalpy [2]: -45.2 kcal/mol

GGTGAAGGAAACTTCGTC (..((((....))))..)
Tm [1]: 26.6 °C
folding enthalpy [2]: -12 kcal/mol

GGTGACCGAAAGGTTACC (((.(((....))).)))
Tm [1]: 60.5 °C
folding enthalpy [2]: -40 kcal/mol

GGTGACGAAAGTCAGACC ((((((....)))..)))
Tm [1]: 44.6 °C
folding enthalpy [2]: -14.6 kcal/mol

GGTGACGAAAGTCATACC ((((((....)))..)))
Tm [1]: 40.7 °C
folding enthalpy [2]: -13.6 kcal/mol

GGTGACGAAAGTCGACC ((((((....))).)))
Tm [1]: 53.4 °C
folding enthalpy [2]: -23.1 kcal/mol

GGTGACGAAAGTCGGACC ((((((....)))..)))
Tm [1]: 42.1 °C
folding enthalpy [2]: -15.8 kcal/mol

GGTGACGAAAGTCTAACC ((((((....)))..)))
Tm [1]: 42.2 °C
folding enthalpy [2]: -18.2 kcal/mol

GGTGAGAAATCACC (((((....)))))
Tm [1]: 51 °C
folding enthalpy [2]: -27.6 kcal/mol

GGTGAGCGAAAGCTTACC (((.(((....))).)))
Tm [1]: 59.3 °C
folding enthalpy [2]: -26.7 kcal/mol

GGTGAGGGAAACTTCGCC ((.((.(....).)).))
Tm [1]: 35.7 °C
folding enthalpy [2]: -23.7 kcal/mol

GGTGATACGAAAGTAACC (((..(((....))))))
Tm [1]: 33.6 °C
folding enthalpy [2]: -11.7 kcal/mol

GGTGATCCGAAAGGAACC (((..(((....))))))
Tm [1]: 33.2 °C
folding enthalpy [2]: -18.7 kcal/mol

GGTGATGGAAACATCGCC ((.((((....)))).))
Tm [1]: 55.6 °C
folding enthalpy [2]: -45.2 kcal/mol

GGTGCCCGAAAGGGACC (((.(((....))))))
Tm [1]: 58.1 °C
folding enthalpy [2]: -21.5 kcal/mol

GGTGCCGAAAGGCATACC ((((((....)))..)))
Tm [1]: 48.2 °C
folding enthalpy [2]: -11.6 kcal/mol

GGTGCCGAAAGGCCTACC ((((((....)))..)))
Tm [1]: 39.6 °C
folding enthalpy [2]: -10.7 kcal/mol

GGTGCGGGAAACCGTACC (((.(((....))).)))
Tm [1]: 58.1 °C
folding enthalpy [2]: -44.7 kcal/mol

GGTGCGGGAAACCGTGCC ((..(((....)))..))
Tm [1]: 53.1 °C
folding enthalpy [2]: -46.1 kcal/mol

GGTGCTGGAAACAGCGTC (..((((....))))..)
Tm [1]: 41 °C
folding enthalpy [2]: -12.8 kcal/mol

GGTGGACGAAAGTCAACC (((.(((....))).)))
Tm [1]: 56.6 °C
folding enthalpy [2]: -40.3 kcal/mol

GGTGGACGAAAGTCACC (((.(((....))))))
Tm [1]: 55.3 °C
folding enthalpy [2]: -25.5 kcal/mol

GGTGGCCGAAAGGCAACC (((.(((....))).)))
Tm [1]: 66.5 °C
folding enthalpy [2]: -28.1 kcal/mol

GGTGGCCGAAAGGCGACC (((.(((....))).)))
Tm [1]: 66.2 °C
folding enthalpy [2]: -30.2 kcal/mol

GGTGGCGAAAGCCACACC ((((((....)))..)))
Tm [1]: 60 °C
folding enthalpy [2]: -6.43 kcal/mol

GGTGGCGAAAGCCGGACC ((((((....)))..)))
Tm [1]: 46.8 °C
folding enthalpy [2]: -12.1 kcal/mol

GGTGGCGAAAGCCTAACC ((((((....)))..)))
Tm [1]: 43.7 °C
folding enthalpy [2]: -16.5 kcal/mol

GGTGGCGCGAAAGCGACC (((..(((....))))))
Tm [1]: 52.8 °C
folding enthalpy [2]: -9.77 kcal/mol
